Results from ChEMBL document CHEMBL5724801, “EUbOPEN Chemogenomics Library - Multiplex” (2024).
Where “and” joins values, the source holds several entries; their conditions need not be identical. Equal entries are not always repeated.

tested on: Fibroblast; test: Multiplex assay against human fibroblast; type: toxicity, cell-based; conditions: 12 h, 1 µM, compound concentration 1 uM
Summary of the method: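 Cells stained live at seeding with Hoechst33342, BioTracker Green Microtubule Cytoskeleton Dye, MitoTracker Red and Annexin V Alexa Fluor 680 were imaged on a CQ1 microscope at 37°C and 5% CO2 after compound addition. Their classification by CellPathfinder machine-learning gating ran from Hoechst high-intensity objects versus normal cells, to healthy, pyknosed or fragmented nuclei among normal cells, to mitotic or apoptotic among pyknosed cells. Tubulin, mitochondrial-mass and membrane-permeability phenotypes are per cents of healthy-nucleus cells.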

Compound	Population Apoptotic (%)	Population Fragmented Nuclei (%)	Population Healthy Nuclei (%)	Population Hoechst High Intensity Objects (%)	Population Membrane Permeable-Phenotype (%)	Population Mitochondria Different-Phenotype (%)	Population Mitotic Cells (%)	Population Normal (%)	Population Pyknosed Nuclei (%)	Population Tubulin-Different-Phenotype (%)
O=C1NCc2ccc3c(-c4cccc(Cl)c4)c[nH]c3c21	13.51% and 26.32%	16.45% and 5.58%	59.21% and 76.74%	0	4.44% and 3.64%	8.89% and 8.48%	86.49% and 73.68%	100	24.34% and 17.67%	10% and 13.33%
C=C(C)[C@H]1CN[C@H](C(=O)O)[C@H]1CC(=O)O [KAINIC ACID]		7.74% and 5.42%	70.97% and 80.83%	0	7.27% and 2.58%	7.27% and 10.31%	93.94% and 72.73%	100	21.29% and 13.75%	10% and 19.07%

same assay, conditions: 12 h, 1 µM, compound concentration 1 uM

Compound	Total Cell Count
O=C1NCc2ccc3c(-c4cccc(Cl)c4)c[nH]c3c21	152 and 215
C=C(C)[C@H]1CN[C@H](C(=O)O)[C@H]1CC(=O)O [KAINIC ACID]	155 and 240

same assay, conditions: 12 h, 10 µM, compound concentration 10 uM

Compound	Population Apoptotic (%)	Population Fragmented Nuclei (%)	Population Healthy Nuclei (%)	Population Hoechst High Intensity Objects (%)	Population Membrane Permeable-Phenotype (%)	Population Mitochondria Different-Phenotype (%)	Population Mitotic Cells (%)	Population Normal (%)	Population Pyknosed Nuclei (%)	Population Tubulin-Different-Phenotype (%)
O=C1NCc2ccc3c(-c4cccc(Cl)c4)c[nH]c3c21	23.21% and 34.92%	9.88% and 1.93%	57.56% and 67.63%	0	3.03% and 5%	15.15% and 17.86%	76.79% and 65.08%	100	32.56% and 30.43%	8.08% and 17.14%
C=C(C)[C@H]1CN[C@H](C(=O)O)[C@H]1CC(=O)O [KAINIC ACID]	8.57% and 22.92%	7.35% and 3.47%	75.49% and 77.99%	0	5.19% and 2.97%	6.49% and 10.89%	91.43% and 77.08%	100	17.16% and 18.53%	11.04% and 20.3%

same assay, conditions: 12 h, 10 µM, compound concentration 10 uM

Compound	Total Cell Count
O=C1NCc2ccc3c(-c4cccc(Cl)c4)c[nH]c3c21	172 and 207
C=C(C)[C@H]1CN[C@H](C(=O)O)[C@H]1CC(=O)O [KAINIC ACID]	204 and 259

same assay, conditions: 24 h, 1 µM, compound concentration 1 uM

Compound	Population Apoptotic (%)	Population Fragmented Nuclei (%)	Population Healthy Nuclei (%)	Population Hoechst High Intensity Objects (%)	Population Membrane Permeable-Phenotype (%)	Population Mitochondria Different-Phenotype (%)	Population Mitotic Cells (%)	Population Normal (%)	Population Pyknosed Nuclei (%)	Population Tubulin-Different-Phenotype (%)
O=C1NCc2ccc3c(-c4cccc(Cl)c4)c[nH]c3c21	18.75% and 20.59%	13.25% and 6.58%	65.56% and 79.42%	0	7.07% and 4.66%	10.1% and 5.18%	81.25% and 79.41%	100	21.19% and 13.99%	13.13% and 9.84%
C=C(C)[C@H]1CN[C@H](C(=O)O)[C@H]1CC(=O)O [KAINIC ACID]	13.51% and 31.58%	7.78% and 7.44%	71.67% and 84.71%	0	3.88% and 1.46%	0.78% and 5.37%	86.49% and 68.42%	100	20.56% and 7.85%	

same assay, conditions: 24 h, 1 µM, compound concentration 1 uM

Compound	Total Cell Count
O=C1NCc2ccc3c(-c4cccc(Cl)c4)c[nH]c3c21	151 and 243
C=C(C)[C@H]1CN[C@H](C(=O)O)[C@H]1CC(=O)O [KAINIC ACID]	180 and 242

same assay, conditions: 24 h, 10 µM, compound concentration 10 uM

Compound	Population Apoptotic (%)	Population Fragmented Nuclei (%)	Population Healthy Nuclei (%)	Population Hoechst High Intensity Objects (%)	Population Membrane Permeable-Phenotype (%)	Population Mitochondria Different-Phenotype (%)	Population Mitotic Cells (%)	Population Normal (%)	Population Pyknosed Nuclei (%)	Population Tubulin-Different-Phenotype (%)
O=C1NCc2ccc3c(-c4cccc(Cl)c4)c[nH]c3c21	30.77% and 40.54%	11.59% and 4.85%	64.63% and 77.18%	0	3.77%	12.26% and 8.81%	69.23% and 59.46%	100	23.78% and 17.96%	9.43% and 8.81%
C=C(C)[C@H]1CN[C@H](C(=O)O)[C@H]1CC(=O)O [KAINIC ACID]	5.41% and 14.29%	8.53% and 4.49%	73.93% and 85.02%	0	8.33% and 2.64%	4.49% and 3.52%	94.59% and 85.71%	100	17.54% and 10.49%	17.31% and 18.5%

same assay, conditions: 24 h, 10 µM, compound concentration 10 uM

Compound	Total Cell Count
O=C1NCc2ccc3c(-c4cccc(Cl)c4)c[nH]c3c21	164 and 206
C=C(C)[C@H]1CN[C@H](C(=O)O)[C@H]1CC(=O)O [KAINIC ACID]	211 and 267

same assay, conditions: 48 h, 1 µM, compound concentration 1 uM

Compound	Population Apoptotic (%)	Population Fragmented Nuclei (%)	Population Healthy Nuclei (%)	Population Hoechst High Intensity Objects (%)	Population Membrane Permeable-Phenotype (%)	Population Mitotic Cells (%)	Population Normal (%)	Population Pyknosed Nuclei (%)	Population Tubulin-Different-Phenotype (%)	Total Cell Count
O=C1NCc2ccc3c(-c4cccc(Cl)c4)c[nH]c3c21	20.83% and 38.89%	10.71% and 5.78%	75% and 86.22%	0	4.76% and 5.67%	79.17% and 61.11%	100	14.29% and 8%	7.94% and 9.28%	168 and 225
C=C(C)[C@H]1CN[C@H](C(=O)O)[C@H]1CC(=O)O [KAINIC ACID]	0% and 25%	7.94% and 4.31%	88.89% and 87.84%	0	0.6% and 1.34%	100% and 75%	100	3.17% and 7.84%		189 and 255

same assay, conditions: 48 h, 1 µM, compound concentration 1 uM

Compound	Population Mitochondria Different-Phenotype (%)
C=C(C)[C@H]1CN[C@H](C(=O)O)[C@H]1CC(=O)O [KAINIC ACID]	15.48% and 5.36%

same assay, conditions: 48 h, 10 µM, compound concentration 10 uM

Compound	Population Apoptotic (%)	Population Fragmented Nuclei (%)	Population Healthy Nuclei (%)	Population Hoechst High Intensity Objects (%)	Population Membrane Permeable-Phenotype (%)	Population Mitochondria Different-Phenotype (%)	Population Mitotic Cells (%)	Population Normal (%)	Population Pyknosed Nuclei (%)	Population Tubulin-Different-Phenotype (%)
O=C1NCc2ccc3c(-c4cccc(Cl)c4)c[nH]c3c21	20% and 60%	11.49% and 4.95%	77.01% and 82.67%	0	2.24% and 5.99%	10.45% and 5.99%	80% and 40%	100	11.49% and 12.38%	5.97% and 10.18%
C=C(C)[C@H]1CN[C@H](C(=O)O)[C@H]1CC(=O)O [KAINIC ACID]	36.36% and 23.53%	9.7% and 6.92%	85.65% and 86.54%	0	2.96% and 2.22%		63.64% and 76.47%	100	4.64% and 6.54%	

same assay, conditions: 48 h, 10 µM, compound concentration 10 uM

Compound	Total Cell Count
O=C1NCc2ccc3c(-c4cccc(Cl)c4)c[nH]c3c21	174 and 202
C=C(C)[C@H]1CN[C@H](C(=O)O)[C@H]1CC(=O)O [KAINIC ACID]	237 and 260
